Active and inactive are the calls of the source. The calls are words filed in the database; no cut-off is given here.
Assays:
[1] = test system: A10; experiment: Induction of actin microfilament disrupting activity in rat A10 cells at 113 uM after 24 hrs; type: functional, cell-based
Procedure, shortened: (§1)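 A-10 rat aortic smooth muscle cells on glass coverslips in BME with 10% fetal calf serum, treated 24 h. Fixed in 3% paraformaldehyde, permeabilised with 0.2% Triton X-100, reduced with sodium borohydride. Actin stained 45 min with 100 nM TRITC-phalloidin, DNA with DAPI. Examined by fluorescence microscopy.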

[2] = test system: NCI-H460; experiment: Induction of morphological changes in human NCI-H460 cells at 13.5 uM after 24 hrs; type: functional, cell-based
[3] = test system: MDA-MB-435; experiment: Cell cycle arrest in human MDA-MB-435 cells assessed as accumulation at G1 phase at 20 uM after 24 hrs by flow cytometry; type: functional
Procedure, shortened: (§2)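 MDA-MB-435 cells grown in IMEM with 10% FBS and gentamycin. Exposed 24 h to vehicle or sample, harvested and stained with Krishan's reagent. Propidium iodide intensity read by flow cytometry, with quality-control samples each run. Percentage of cells in each cycle phase fitted by manual analysis.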

[4] = test system: A10; experiment: Induction of actin microfilament disrupting activity in rat A10 cells at 45 uM after 24 hrs; type: functional, cell-based; procedure, shortened: as §1
[5] = test system: NCI-H460; experiment: Induction of morphological changes in human NCI-H460 cells at 13.5 uM after 6 days; type: functional
[6] = test system: MDA-MB-435; experiment: Cell cycle arrest in human MDA-MB-435 cells assessed as accumulation at S phase at 20 uM after 24 hrs by flow cytometry; type: functional; procedure, shortened: as §2
[7] = test system: A10; experiment: Induction of microtubule depolymerization in rat A10 cells at 113 uM after 24 hrs by indirect immunofluorescence technique; type: functional, cell-based
Procedure, shortened: (§3)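 A-10 cells on glass coverslips in Basal Medium Eagle with 10% FBS, treated 18-24 h. Methanol-fixed, blocked with 10% calf serum, probed with monoclonal β-tubulin antibody then FITC sheep anti-mouse secondary for 1 h. Nuclei stained with 0.1 μg/mL DAPI. Examined by fluorescence microscopy.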

[8] = test system: N2a; experiment: Cytotoxicity against mouse Neuro2a cells at 45 uM after 48 hrs by MTT assay; type: functional, cell-based
Procedure, shortened: (§4)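 Cells grown in RPMI-1640 with L-glutamine, 1 mM pyruvate, penicillin/streptomycin, 0.2% bicarbonate and 10% FBS, seeded at 6000 cells/well. After 24 h, compound in DMSO diluted into serum-free medium was added (DMSO under 1% final), as a single screening concentration or a dilution series. Viability by MTT reduction after 48 h.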

[9] = test system: NCI-H460; experiment: Cytotoxicity against human NCI-H460 cells after 48 hrs by MTT assay; type: functional, cell-based; conditions: NCI-H460, 48 h; procedure, shortened: as §4
[10] = test system: A10; experiment: Induction of nucleus breakdown into micronuclei in rat A10 cells; type: functional, cell-based; procedure, shortened: as §3
[11] = test system: MDA-MB-435; experiment: Cytotoxicity against human MDA-MB-435 cells after 48 hrs by SRB assay; type: functional, cell-based; conditions: MDA-MB-435, 48 h
Procedure, shortened: (§5)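 MDA-MB-435 cells grown in IMEM with 10% FBS, attached 24 h in 96-well plates, then exposed 48 h to compound or EtOH vehicle. Fixed with 10% TCA at 4 °C for 1 h, stained with 0.4% SRB for 30 min, washed with 1% HOAc, solubilised in 10 mM Tris. Absorbance read at 560 nm. IC50 taken from linear portion of log dose-response curves.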

[12] = test system: A10; experiment: Induction of microtubule depolymerization in rat A10 cells at 45 uM after 24 hrs by indirect immunofluorescence technique; type: functional; conditions: A10, 24 h; procedure, shortened: as §3
[13] = test system: MDA-MB-435; experiment: Cell cycle arrest in human MDA-MB-435 cells assessed as accumulation at G2/M phase at 20 uM after 24 hrs by flow cytometry; type: functional; procedure, shortened: as §2
[14] = Displacement of radiolabeled MK801 from NMDA receptor at 10 uM
Procedure, shortened: (§6)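 Receptor screen run by the NIMH Psychoactive Drug Screening Program. Each compound at 10 μM incubated with the relevant receptor preparation; percent inhibition of radioligand binding determined.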

[15] = test system: MDA-MB-435; experiment: Cytotoxicity against human MDA-MB-435 cells at 450 uM after 48 hrs by SRB assay; type: functional, cell-based; procedure, shortened: as §5
[16] = target: Delta-type opioid receptor (Homo sapiens) (UniProt P41143); experiment: Displacement of [3H][D-Ala2,D-Leu5]enkephalin from human cloned delta opioid receptor at 10 uM; procedure, shortened: as §6
[17] = test system: NCI-H460; experiment: Cytotoxicity against human NCI-H460 cells at 45 uM after 48 hrs by MTT assay; type: functional, cell-based; procedure, shortened: as §4
[18] = target: Delta-type opioid receptor (Homo sapiens) (UniProt P41143); experiment: Agonist activity at human delta opioid receptor expressed in CHO cells assessed as inhibition of forskolin-stimulated adenylyl cyclase relative to [D-Pen2,D-Pen5]-enkephalin; type: functional, cell-based
Procedure, shortened: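 δ-Opioid receptor-expressing CHO cells washed with serum-free F12 Ham's medium, labelled 8 h with 1.2 μCi [3H]adenine. Then 40 min at 37 °C with 50 μM Ro20-1724, peptidase inhibitors (10 μM bestatin, 30 μM captopril, 50 μM L-leucyl-L-leucine), 50 μM forskolin and varied ligand concentrations. [3H]cAMP isolated on cation-exchange resin and alumina, counted with [14C]cAMP recovery correction.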

Chain of Delta-type opioid receptor (Homo sapiens) (P41143 whole entry): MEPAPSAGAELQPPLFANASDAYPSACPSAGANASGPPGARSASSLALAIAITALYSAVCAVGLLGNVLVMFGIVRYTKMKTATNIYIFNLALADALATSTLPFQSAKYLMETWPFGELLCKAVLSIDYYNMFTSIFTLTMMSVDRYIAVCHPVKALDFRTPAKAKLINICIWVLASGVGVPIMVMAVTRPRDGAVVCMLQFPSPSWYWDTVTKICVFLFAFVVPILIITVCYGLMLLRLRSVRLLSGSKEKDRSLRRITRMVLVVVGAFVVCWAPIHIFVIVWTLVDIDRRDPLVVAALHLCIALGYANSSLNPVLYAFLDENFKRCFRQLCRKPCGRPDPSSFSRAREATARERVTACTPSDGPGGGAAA

SMILES | Activity [1] | Activity [2] | Activity [3] | Activity [4] | Activity [5] | Activity [6] | Activity [7] | Activity [8] | IC50 [9] | Activity [10] | IC50 [11] | inhibition at 45 µM [12] | Activity [13] | inhibition [14] | Activity [15] | inhibition [16] | Activity [17] | Activity [18]
Nc1ncc(-c2ccccc2)c2ccncc12 [LOPHOCLADINE B] | inactive | Active | 19.8% | inactive | 80% | 8% | Active | inactive | 64.6 µM | Active | 3.1 µM | 85% | 72.2% |  |  |  |  | 
O=c1[nH]cc(-c2ccccc2)c2ccncc12 |  |  |  |  |  |  |  | inactive |  |  |  |  |  | 50% | inactive | 50% | inactive | inactive
